The results in this text go back to ChEMBL document CHEMBL4270631, “Design, synthesis and in vitro anti-Zika virus evaluation of novel Sinefungin derivatives” (Eur J Med Chem, 2018).

Molecules are shown by their SMILES. pIC50, pKi: −log10 of the molar value.

Data set [1] can be described thus: Inhibition of recombinant N-terminal GST-tagged Dengue virus 3 NS5 N7-MTase F133A mutant expressed in Escherichia coli BL21 by scintillation proximity assay. More on the design: species or system dengue virus type 3.
A short description of data set [2]: Inhibition of recombinant N-terminal GST-tagged Dengue virus 3 NS5 N7-MTase activity expressed in Escherichia coli BL21 by scintillation proximity assay. More on the design: species or system dengue virus type 3. (Scintillation proximity formats need no separation of bound from free tracer.)
In data set [3] the target is DNA (cytosine-5)-methyltransferase 1 (Homo sapiens, UniProt P26358). Nature of the data set: Inhibition of human DNMT1A using double-stranded hemi-DNA oligonucleotide as substrate measured after 40 mins by [3H]methyl incorporation assay.
Sequence of DNA (cytosine-5)-methyltransferase 1 (P26358 whole entry): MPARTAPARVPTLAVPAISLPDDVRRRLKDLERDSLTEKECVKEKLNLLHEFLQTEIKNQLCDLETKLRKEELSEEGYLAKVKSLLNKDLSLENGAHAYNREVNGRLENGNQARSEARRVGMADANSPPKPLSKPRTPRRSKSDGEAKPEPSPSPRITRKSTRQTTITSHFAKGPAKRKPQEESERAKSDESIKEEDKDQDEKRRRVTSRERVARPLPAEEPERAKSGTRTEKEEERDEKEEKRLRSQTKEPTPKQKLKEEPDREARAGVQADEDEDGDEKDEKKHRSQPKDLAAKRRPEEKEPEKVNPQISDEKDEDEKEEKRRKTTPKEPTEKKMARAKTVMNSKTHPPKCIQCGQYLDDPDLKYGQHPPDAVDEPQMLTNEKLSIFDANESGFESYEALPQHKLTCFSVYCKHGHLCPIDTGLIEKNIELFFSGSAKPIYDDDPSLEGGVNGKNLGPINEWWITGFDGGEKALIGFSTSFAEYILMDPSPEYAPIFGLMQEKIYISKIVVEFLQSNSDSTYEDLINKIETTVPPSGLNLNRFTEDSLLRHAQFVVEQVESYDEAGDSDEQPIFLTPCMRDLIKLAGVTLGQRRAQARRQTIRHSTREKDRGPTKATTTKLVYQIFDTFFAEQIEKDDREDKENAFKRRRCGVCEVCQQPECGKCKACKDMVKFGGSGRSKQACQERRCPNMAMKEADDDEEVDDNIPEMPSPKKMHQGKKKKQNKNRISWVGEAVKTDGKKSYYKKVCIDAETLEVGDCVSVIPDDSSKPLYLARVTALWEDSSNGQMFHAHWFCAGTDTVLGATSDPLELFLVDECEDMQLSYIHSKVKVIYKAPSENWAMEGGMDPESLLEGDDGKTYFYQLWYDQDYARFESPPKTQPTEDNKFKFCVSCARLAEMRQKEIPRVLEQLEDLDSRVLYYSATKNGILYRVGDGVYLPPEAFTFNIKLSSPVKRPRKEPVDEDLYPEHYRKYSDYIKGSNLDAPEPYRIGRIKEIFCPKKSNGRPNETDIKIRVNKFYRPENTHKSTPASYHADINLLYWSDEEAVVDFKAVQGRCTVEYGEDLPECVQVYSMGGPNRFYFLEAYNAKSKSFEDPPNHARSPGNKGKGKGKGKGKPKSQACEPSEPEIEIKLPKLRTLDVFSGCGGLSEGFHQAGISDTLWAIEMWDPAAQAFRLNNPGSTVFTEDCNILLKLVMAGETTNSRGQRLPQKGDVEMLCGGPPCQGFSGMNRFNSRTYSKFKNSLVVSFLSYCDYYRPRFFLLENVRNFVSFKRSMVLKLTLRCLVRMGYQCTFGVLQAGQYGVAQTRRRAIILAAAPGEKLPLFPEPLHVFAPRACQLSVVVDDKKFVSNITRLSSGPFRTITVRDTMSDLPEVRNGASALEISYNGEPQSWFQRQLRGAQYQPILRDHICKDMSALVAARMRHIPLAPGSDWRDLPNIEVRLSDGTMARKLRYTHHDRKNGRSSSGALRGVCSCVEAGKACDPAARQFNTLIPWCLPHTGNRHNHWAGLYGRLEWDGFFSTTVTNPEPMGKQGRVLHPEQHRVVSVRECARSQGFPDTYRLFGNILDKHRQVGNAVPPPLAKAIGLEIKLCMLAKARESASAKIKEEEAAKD
Data set [4] can be described thus: Inhibition of recombinant N-terminal GST-tagged Dengue virus 3 2'-O-MTase activity expressed in Escherichia coli BL21 by scintillation proximity assay. More on the design: species or system dengue virus type 3.
Data set [5] is described as follows: Inhibition of recombinant N-terminal GST-tagged Dengue virus 3 2'-O-MTase F133A mutant expressed in Escherichia coli BL21 by scintillation proximity assay. More on the design: species or system dengue virus type 3.
Data set [6] concerns the target mRNA cap guanine-N(7) methyltransferase (Homo sapiens, UniProt O43148). Nature of the data set: Inhibition of recombinant human N-terminal His-tagged RNMT (1 to 476 residues) expressed in Escherichia coli BL21 using 5'-GpppAGAACCUG-biotin-TEG-3 as substrate after 10 mins by [3H]methyl incorporation assay.
Data set [7] in a line: Cytotoxicity against BHK cells after 8 days by CellTiter-Glo assay. In kind it is cell-based, Mesocricetus auratus. The following applies: hamster. A digest of the protocol: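 BHK cells seeded at 5,000/well, allowed 24 h recovery, then given maintenance medium (DMEM, 2% FBS, P/S) containing compound in 3-fold dilutions from 200 μM to 0.09 μM, or drug-free. Viability read by CellTiter-Glo luminescence after 8 days' exposure; CC50 calculated from curves.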
In general terms: ATP-based viability assays read luminescence as a measure of living cells.

Data set [8] is described as follows: Selectivity index, ratio of CC50 for BHK cells to IC50 for Zika virus SMGC infected in BHK cells. The following applies: hamster, BHK cells infected with Zika virus SMGC, read-out: Ratio CC50/IC50. The data set is classed as toxicity, cell-based. A digest of the protocol: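 Ratio of CC50 from 8-day CellTiter-Glo viability of uninfected BHK cells (compound 200–0.09 μM) to IC50 from 8-day protection of BHK cells against 100TCID₅₀ ZIKV-induced CPE (compound from 50 μM, 3-fold dilutions), both in DMEM with 2% FBS.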

The subject of data set [9] is Zika virus. Nature of the data set: Antiviral activity against Zika virus SMGC infected in BHK cells assessed as inhibition of virus induced cytopathic effect after 8 days by CellTiter-Glo luminescent cell viability assay. The following applies: 192 h. The data set is classed as functional, organism-based. The essentials:
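BHK cells seeded at 5,000/well in DMEM with 10% FBS and P/S, 24 h at 37°C, 5% CO₂, then switched to maintenance medium (DMEM, 2% FBS, P/S). Vero-grown ZIKV diluted to 100TCID₅₀ added with compounds in 3-fold dilutions from 50 μM; incubated 8 days until 100% CPE; viability read by CellTiter-Glo luminescence; IC50 calculated from curves.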
A general note: Protection from cytopathic effect is a common read-out in antiviral testing.

In data set [10] the test system is Zika virus. The experiment in a line: Potency index, ratio of EPZ004777 IC50 to test compound IC50 for Zika virus SMGC infected in BHK cells. In kind it is functional.

Sequence of mRNA cap guanine-N(7) methyltransferase (O43148 whole entry, the tested form may be a part): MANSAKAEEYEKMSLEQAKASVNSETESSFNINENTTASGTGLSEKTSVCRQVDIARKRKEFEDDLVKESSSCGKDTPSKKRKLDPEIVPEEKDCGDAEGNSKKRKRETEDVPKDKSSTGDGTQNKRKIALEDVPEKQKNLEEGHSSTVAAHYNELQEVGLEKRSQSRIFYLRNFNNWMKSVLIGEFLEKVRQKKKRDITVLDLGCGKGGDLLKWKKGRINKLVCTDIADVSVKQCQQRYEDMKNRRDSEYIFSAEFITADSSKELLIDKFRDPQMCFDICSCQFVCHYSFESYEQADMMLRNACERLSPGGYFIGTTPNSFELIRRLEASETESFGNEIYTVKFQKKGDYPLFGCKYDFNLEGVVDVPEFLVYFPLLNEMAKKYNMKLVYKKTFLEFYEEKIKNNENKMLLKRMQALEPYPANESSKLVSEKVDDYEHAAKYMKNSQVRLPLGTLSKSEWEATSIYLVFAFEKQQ

For the compound `N[C@@H](CCSC[C@H]1O[C@@H](n2cnc3c(NCc4cccc(Cl)c4)ncnc32)[C@H](O)[C@@H]1O)C(=O)O`, the pKi in data set [1] was 5.25 to 7.36; in data set [2], 6.62 to 8.70; in data set [3], < 4.30; in data set [4] it was 6.62 to 8.70; in data set [5] it was 5.25 to 7.36; in data set [6], < 4.30.
For the compound `CC(C)N(CCCNC(=O)Nc1ccc(C(C)(C)C)cc1)C[C@H]1O[C@@H](n2ccc3c(N)ncnc32)[C@H](O)[C@@H]1O`, the CC50 at 192 h in data set [7] was > 200 µM. In addition, the selectivity ratio in data set [8] is > 5.68. Besides, the pIC50 in the data set on Zika virus [9] is 4.45.
In the case of `CC(C)N(CCCNC(=O)Nc1ccc(C(F)(F)F)cc1)C[C@H]1O[C@@H](n2cnc3c(NCc4cccc(F)c4)ncnc32)[C@H](O)[C@@H]1O`, in data set [7], the CC50 at 192 h came to 20.3 µM. Moreover, the selectivity ratio in data set [8] came out at 3.14. For the same compound, the pIC50 in the data set on Zika virus [9] is 5.19. For the same compound, the “Ratio IC50” value in the data set on Zika virus [10] is recorded as 5 - 7.7.
Consider `CC(C)N(CCCNC(=O)NC(C)(C)C)C[C@H]1O[C@@H](n2cnc3c(NCc4cccc(F)c4)ncnc32)[C@H](O)[C@@H]1O`, for which, in the data set on Zika virus [9], the pIC50 is < 4.30.
Take `CC(C)N(CCCNC(=O)Nc1ccc(C(C)(C)C)cc1)C[C@H]1O[C@@H](n2cnc3c(NCc4cccc(Cl)c4)ncnc32)[C@H](O)[C@@H]1O`: the CC50 at 192 h in [7] amounted to 6.73 µM.
For `CC(C)N(CCCO)C[C@H]1O[C@@H](n2cnc3c(NCc4cccc(F)c4)ncnc32)[C@H](O)[C@@H]1O`, in the data set on Zika virus [9], the pIC50 is < 4.30.
On to `COc1ccc(NC(=O)NCCCN(C[C@H]2O[C@@H](n3cnc4c(NCc5cccc(F)c5)ncnc43)[C@H](O)[C@@H]2O)C(C)C)cc1`, for which the pIC50 in the data set with Zika virus [9] was < 4.30.
As to `CC(C)N(CCCNC(=O)Nc1ccc(F)cc1)C[C@H]1O[C@@H](n2cnc3c(NCc4cccc(Cl)c4)ncnc32)[C@H](O)[C@@H]1O`, the CC50 at 192 h in data set [7] stood at 20 µM. Besides, the selectivity ratio in [8] worked out at 1.31. Also, the pIC50 in the data set with Zika virus [9] is 4.82.
Consider `COC(=O)CCN(C[C@H]1O[C@@H](n2cnc3c(NCc4cccc(F)c4)ncnc32)[C@H](O)[C@@H]1O)C(C)C`, for which the pIC50 in the data set on Zika virus [9] was < 4.30.
Turning to `CC(C)N(CCCN)C[C@H]1O[C@@H](n2cnc3c(NCc4cccc(F)c4)ncnc32)[C@H](O)[C@@H]1O`, in the data set with Zika virus [9], the pIC50 is < 4.30.
The compound `CC(C)N(CCCNC(=O)NC(C)(C)C)C[C@H]1O[C@@H](n2cnc3c(NCc4cccc(Cl)c4)ncnc32)[C@H](O)[C@@H]1O` displayed a CC50 at 192 h in data set [7] of 58.5 µM. In [8], the selectivity ratio worked out at 2.84. Further, the pIC50 in the data set with Zika virus [9] is 4.69.
Take `CC(C)N(CCCNC(=O)Nc1ccc(F)cc1)C[C@H]1O[C@@H](n2cnc3c(NCc4cccc(F)c4)ncnc32)[C@H](O)[C@@H]1O`: in the data set with Zika virus [9], the pIC50 was < 4.30.
For the compound `CC(C)NC[C@H]1O[C@@H](n2cnc3c(NCc4cccc(Cl)c4)ncnc32)[C@H](O)[C@@H]1O`, in data set [7], the midpoint of cytotoxicity, the CC50 at 192 h, lay at 29.4 µM. In addition, the selectivity ratio in data set [8] was 4.64. Further, the pIC50 with Zika virus [9] is 5.20.
In the case of `CC(C)N(CCCNC(=O)Nc1cccc(C(F)(F)F)c1)C[C@H]1O[C@@H](n2cnc3c(NCc4cccc(F)c4)ncnc32)[C@H](O)[C@@H]1O`, in data set [7], the midpoint of cytotoxicity, the CC50 at 192 h, lay at 12.9 µM. Further, the selectivity ratio in [8] is 1.84. Moreover, the pIC50 in the data set on Zika virus [9] is 5.16. The “Ratio IC50” value in the data set with Zika virus [10] is recorded as 5 - 7.7.
On to `CC(C)N(CCCNC(=O)NC1CCCCC1)C[C@H]1O[C@@H](n2cnc3c(NCc4cccc(F)c4)ncnc32)[C@H](O)[C@@H]1O`, for which, in the data set on Zika virus [9], the pIC50 is < 4.30.
On to `CC(C)N(CCCNC(=O)Nc1ccc(C(C)(C)C)cc1)C[C@H]1O[C@@H](n2cnc3c(NCc4cccc(F)c4)ncnc32)[C@H](O)[C@@H]1O`, for which the half-maximal cytotoxic concentration (CC50) at 192 h in data set [7] worked out at 18.7 µM. The selectivity ratio in [8] was determined as 2.81. The pIC50 in the data set with Zika virus [9] is 5.18. Also, the “Ratio IC50” value with Zika virus [10] is 5 - 7.7.
For `CC(C)N(CCCNC(=O)Nc1cccc(C(F)(F)F)c1)C[C@H]1O[C@@H](n2cnc3c(NCc4cccc(Cl)c4)ncnc32)[C@H](O)[C@@H]1O`, in that order: 5.88 µM, 1.29, 5.34 and 5 - 7.7.
For `COc1ccc(NC(=O)NCCCN(C[C@H]2O[C@@H](n3cnc4c(NCc5cccc(Cl)c5)ncnc43)[C@H](O)[C@@H]2O)C(C)C)cc1`, the pIC50 in the data set on Zika virus [9] was < 4.30.
Still for that read-out and setting: the figure for `COC(=O)CCN(C[C@H]1O[C@@H](n2cnc3c(NCc4cccc(Cl)c4)ncnc32)[C@H](O)[C@@H]1O)C(C)C` is < 4.30.
As for `CC(C)N(CCCNC(=O)NC1CCCCC1)C[C@H]1O[C@@H](n2cnc3c(NCc4cccc(Cl)c4)ncnc32)[C@H](O)[C@@H]1O`, in data set [7], the CC50 at 192 h amounted to 57.6 µM. For the same compound, in data set [8], the selectivity ratio came out at 4.7. The pIC50 with Zika virus [9] is 4.91.
For `CC(C)N(CCCO)C[C@H]1O[C@@H](n2cnc3c(NCc4cccc(Cl)c4)ncnc32)[C@H](O)[C@@H]1O`, in that order: 70.6 µM, 2.57 and 4.56.
Take `Cc1ccc(NC(=O)NCCCN(C[C@H]2O[C@@H](n3cnc4c(NCc5cccc(F)c5)ncnc43)[C@H](O)[C@@H]2O)C(C)C)cc1`: the pIC50 in the data set with Zika virus [9] is < 4.30.
As to `CC(C)NC[C@H]1O[C@@H](n2cnc3c(NCc4cccc(F)c4)ncnc32)[C@H](O)[C@@H]1O`, in data set [7], the CC50 at 192 h is > 200 µM. For the same compound, in [8], the selectivity ratio was > 6.67. The pIC50 in the data set on Zika virus [9] was 4.52.
As for `CC(C)N(CCCN)C[C@H]1O[C@@H](n2cnc3c(NCc4cccc(Cl)c4)ncnc32)[C@H](O)[C@@H]1O`, in the data set on Zika virus [9], the negative-log IC50 (pIC50) was < 4.30.
As to `CC(C)N(CCCNC(=O)Nc1ccc(C(F)(F)F)cc1)C[C@H]1O[C@@H](n2cnc3c(NCc4cccc(Cl)c4)ncnc32)[C@H](O)[C@@H]1O`, the midpoint of cytotoxicity in data set [7], the CC50 at 192 h, lay at 6.35 µM.
`Cc1ccc(NC(=O)NCCCN(C[C@H]2O[C@@H](n3cnc4c(NCc5cccc(Cl)c5)ncnc43)[C@H](O)[C@@H]2O)C(C)C)cc1` gave a CC50 at 192 h in data set [7] of 19.1 µM. Besides, in [8], the selectivity ratio came to 3.29. Besides, the pIC50 in the data set on Zika virus [9] is 5.24. In addition, the “Ratio IC50” value in the data set on Zika virus [10] is 5 - 7.7.
`Nc1ncnc2c1ncn2[C@@H]1O[C@H](C[C@@H](N)CC[C@H](N)C(=O)O)[C@@H](O)[C@H]1O` [SINEFUNGIN]: the pIC50 in the data set on Zika virus [9] was < 4.30.

In general, pKi refers to the Ki on a negative log10 scale, so that one unit is a factor of ten. For orientation: CC50 means the concentration giving 50% cytotoxicity. A lower CC50 goes with greater toxicity to the cells. For orientation: pIC50 means the IC50 on a negative log10 scale, so that one unit is a factor of ten.
